Data set [1] deals with patients. The conditions noted are these: cited from earlier work.
Data set [2] deals with patients. Conditions: cited from earlier work. This is another data set of the same source.
Another data set relates to CDK1. Conditions: cited from earlier work.
The subject of another data set is CDK7. The conditions noted are these: cited from earlier work.
In data set [3] the test system is patients. Conditions: intravenous; cited from earlier work.
Another data set has as its system CDK2. The conditions noted are these: cited from earlier work.
The next data set relates to CDK4. Conditions: cited from earlier work.
Another data set in a line: Plasma pharmacokinetics. Format: in vivo, human. Conditions: across doses. In a few lines:
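The test compound is given orally once daily for 7 days in 2-week cycles (S1). Plasma is sampled in cycle 1 on days 1, 2, 4, 7, 8 and 9, and in cycle 2 on days 1, 4 and 7. Cycle 1 day 1 is sampled from 30 min to 24 h after dosing and day 7 from 30 min to 96 h. Parent and metabolite are measured by validated LC-MS-MS, with calibration ranges of 0.00109–1.09 and 0.00105–1.05 μM respectively.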

A short description of the next data set: Urinary excretion. Format: in vivo, human. Conditions: patients at the RP2D in S1. In a few lines:
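Urine is collected only from S1 patients dosed at the recommended phase II dose, with once-daily oral dosing for 7 days in 2-week cycles. Parent compound and metabolite in urine are measured by validated LC-MS-MS, with calibration ranges of 0.217–109 μM for the parent and 0.210–105 μM for the metabolite.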

Consider `CCc1cnn2c(NCc3ccc[n+]([O-])c3)cc(N3CCCC[C@H]3CCO)nc12` [dinaciclib], for which the toxicities result in the data set on patients [1] is “myelotoxicity, GI toxicity, fatigue, skin rash and electrolytes inbalance, with no neurological toxicity”.

With `C[C@]12O[C@H](C[C@]1(O)CO)n1c3ccccc3c3c4c(c5c6ccccc6n2c5c31)CNC4=O` [CEP-701], in the data set with patients [2], the “most frequently reported side effects” value is “predominantly GI-related (nausea, diarrhea, anorexia, constipation, and vomiting), and asthenia”; the “patients with stable disease for at least six months” value was “three”; the “patients with stable disease for more than three months” value is given as “Seven of 30”.

Take `CN1CC[C@H](c2c(O)cc(O)c3c(=O)cc(-c4ccccc4Cl)oc23)[C@H](O)C1` [flavopiridol, reference compound]: in the data set with CDK1, the “inhibition of CDK1” value is “demonstrated inhibition”. For the same compound, the “inhibition of CDK7” value in the data set on CDK7 is “demonstrated inhibition”. Besides, in the data set on patients [3], the clinical activity result was “showed activity in some patients with non-Hodgkin’s lymphoma, renal, prostate, colon, and gastric carcinomas”; the main side effects result is “secretory diarrhea, a proinflammatory syndrome associated with hypotension, and hyperglycemia”. Besides, the “inhibition of CDK2” value in the data set with CDK2 is given as “demonstrated inhibition”. Further, the “inhibition of CDK4” value in the data set on CDK4 is recorded as “demonstrated inhibition”.

Regarding `Nc1nc2cccc(-c3ccc(CN4CCS(=O)(=O)CC4)cc3)n2n1` [metabolite], in the data set “Plasma pharmacokinetics”, the “AUC0-24 of the metabolite relative to parent compound” value is listed as “approximately 30%” and the “Cmax of the metabolite relative to parent compound” value is given as “approximately 30%”. For the same compound, the “amount excreted in urine” value in the data set “Urinary excretion” was 13 % of dose.

In the case of `Cc1ncc(-c2ccnc(Nc3ccc(S(C)(=O)=O)cc3)n2)n1C(C)C` [AZD438], the toxicities entry with patients [1] was “myelotoxicity, GI toxicity, fatigue, skin rash and electrolytes inbalance, with no neurological toxicity”.

As for `CC[C@H](CO)Nc1nc(NCc2ccccc2)c2ncn(C(C)C)c2n1` [seliciclib], the toxicities entry with patients [1] was “myelotoxicity, GI toxicity, fatigue, skin rash and electrolytes inbalance, with no neurological toxicity”.
